# Article PMC9685603 (ACS Omega, 2022)
# Entries after “also recorded” stand apart in the source; their conditions may differ.
# System: HEK 293 cells
# Test: MTT cell viability
# Type: cell-based, human
# Settings: MTT assay, 48 h, studied concentration range 100–0.01 μM
# In short: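 Seeding in DMEM with 10% FBS was 8000 cells/well for MCF-7 and MDA-MB-468 and 5000 cells/well for HEK 293. Cells were held 24 h at 37 °C, 5% CO2, humidified, then exposed to test compounds at varied concentrations for 48 h. MTT reagent (5 mg/mL) was added for 2–4 h and formazan dissolved in DMSO. Absorbance was read at 570/690 nm and % survival calculated.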
smiles,measurement,value
"O=S(=O)(NN=Cc1cn(CCN2CCOCC2)c2ccccc12)c1ccc(Cl)cc1 [Compound 5f, 4-Chloro-N′-((1-(2-morpholinoethyl)-1H-indol-3-yl)methylene)benzenesulfonohydrazide]",toxicity against HEK 293 noncancerous cells,biocompatible; also recorded: nontoxic
